Results on four compounds are retold here after ChEMBL document CHEMBL4387709, “Discovery of Quinoline Analogues as Potent Antivirals against Enterovirus D68 (EV-D68)” (J Med Chem, 2019).

A short description of data set [1]: Selectivity index, ratio of CC50 for human RD cells to EC50 for Enterovirus D68 US/KY/14-18953 infected in human RD cells. Conditions: read-out: Ratio CC50/EC50. The data set is classed as toxicity, cell-based.
The subject of data set [2] is enterovirus D68. In words: Antiviral activity against Enterovirus D68 US/KY/14-18953 infected in human RD cells assessed as inhibition of virus-induced cytopathic effect incubated for 5 mins under shaking condition and measured after 3 days by neutral red dye-based photometric method. The data set is classed as functional, organism-based. Conditions: Enterovirus D, US/KY/14-18953, RD. The method in brief: (§1)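 RD cells seeded one day ahead to ~90% confluence, PBS (Mg/Ca) wash, infected at ~MOI 0.01 with EV-D68 in DMEM/2% FBS/30 mM MgCl2 at 33 °C, 5% CO2. Compounds and 1% P/S added after 1 h. Plates shaken ~5 min, held 3 days, viable cells stained with neutral red (66 µg/ml), A540 read. EC50 from dose-response fits, triplicates.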

Data set [3] in a line: Cytotoxicity against human RD cells after 3 days by neutral red dye-based photometric method. The data set is classed as cell-based. Conditions: RD cells.
Data set [4] concerns enterovirus D68. In words: Antiviral activity against Enterovirus D68 US/KY/14-18953 infected in human A172 cells assessed as inhibition of virus-induced cytopathic effect incubated for 5 mins under shaking condition and measured after 3 days by neutral red dye-based photometric method. Conditions: Enterovirus D, US/KY/14-18953, A 172. The data set is classed as functional, organism-based. In a few lines:
(§2)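 A172 cells (DMEM, 10% FBS) grown ~90% confluent, infected with EV-D68 at ~MOI 0.3 in DMEM/2% FBS/30 mM MgCl2 and kept at 33 °C. P/S and compounds added 1 h later. Brief orbital shaking, then 3-day incubation. Neutral red staining with 540 nm absorbance. EC50 from best-fit dose-response curves in triplicate.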

In data set [5] the test system is RD. In words: Inhibition of 2C protein in Enterovirus D68 US/KY/14-18953 infected in human RD cells assessed as reduction of viral RNA synthesis at 1 uM measured at 9 hrs post infection by reagent-based RT-qPCR method relative to control. The data set is classed as cell-based. The method in brief: (§3)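 DNase-treated. 1.2 µg reverse-transcribed with oligo(dT)18. qPCR run 95 °C 10 min, then 40 cycles of 95 °C 15 s/60 °C 60 s, with melt curve. Compared with DMSO control, one-way ANOVA, mean of two experiments ± SD.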

Data set [6] has as its system HeLa. Briefly: Cytotoxicity against human HeLa cells after 3 days by neutral red dye-based photometric method. The data set is classed as cell-based. Conditions: 72 h. The method in brief: (§4)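 Uninfected cells run as in the CPE assay (33 °C, 3 days, same media) with compound. Viability by neutral red staining and 540 nm absorbance. CC50 from dose-response curves, triplicate experiments.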

The test system of data set [7] is enterovirus D68. In words: Antiviral activity against Enterovirus D68 US/MO/14-18947 infected in human RD cells assessed as inhibition of virus-induced cytopathic effect incubated for 5 mins under shaking condition and measured after 3 days by neutral red dye-based photometric method. The data set is classed as functional, organism-based. Conditions: Enterovirus D, US/MO/14-18947, RD. In a few lines: as §1

The subject of data set [8] is A 172. In words: Cytotoxicity against human A172 cells after 3 days by neutral red dye-based photometric method. The data set is classed as cell-based. Conditions: a 172, 72 h. The method in brief:
as §4

The subject of data set [9] is enterovirus D68. In words: Antiviral activity against Enterovirus D68 US/MO/14-18947 infected in human A172 cells assessed as inhibition of virus-induced cytopathic effect incubated for 5 mins under shaking condition and measured after 3 days by neutral red dye-based photometric method. The data set is classed as functional, organism-based. Conditions: Enterovirus D, US/MO/14-18947, A 172. In a few lines:
as §2

Data set [10] deals with enterovirus D68. Briefly: Antiviral activity against Enterovirus D68 […] infected in human RD cells assessed as inhibition of virus-induced cytopathic effect incubated for 5 mins under shaking condition and measured after 3 days by neutral red dye-based photometric method. Conditions: Enterovirus D. The data set is classed as functional, organism-based. In a few lines:
as §1

The subject of data set [11] is enterovirus D68. In words: Antiviral activity against Enterovirus D68 US/KY/14-18953 infected in human SH-SY5Y cells assessed as inhibition of virus-induced cytopathic effect incubated for 5 mins under shaking condition and measured after 3 days by neutral red dye-based photometric method. The data set is classed as functional, organism-based. Conditions: Enterovirus D, US/KY/14-18953, SH-SY5Y. In a few lines: (§5)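 Virus at ~MOI 1 applied to SH-SY5Y cells (50% DMEM/50% F-12, 10% FBS) at ~90% confluence in DMEM/2% FBS/30 mM MgCl2 at 33 °C. Compounds added after 1 h with 1% P/S, shaken ~5 min, incubated 3 days. Viability read by neutral red uptake (A540). EC50 fitted from dose-response, triplicate.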

Data set [12] relates to RD. In words: Inhibition of 2C protein in Enterovirus D68 US/KY/14-18953 infected in human RD cells assessed as reduction of VP1 expression at 1 uM measured at 9 hrs post infection by DAPI-staining based microscopy. The data set is classed as cell-based. In a few lines: (§6)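 Fixed at 9 hpi (4% formaldehyde), 0.2% Triton X-100 permeabilized, blocked with 10% bovine serum. Stained with rabbit anti-VP1 plus Alexa-488 secondary, nuclei with 300 nM DAPI. Confocal microscopy.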

Data set [13] relates to SH-SY5Y. In words: Cytotoxicity against human SH-SY5Y cells after 3 days by neutral red dye-based photometric method. The data set is classed as cell-based. Conditions: 72 h. The method in brief: as §4
The test system of data set [14] is enterovirus D68. In words: Antiviral activity against Enterovirus D68 US/IL/14-18956 infected in human RD cells assessed as inhibition of virus-induced cytopathic effect incubated for 5 mins under shaking condition and measured after 3 days by neutral red dye-based photometric method. The data set is classed as functional, organism-based. Conditions: Enterovirus D, US/IL/14-18956, RD. In a few lines: as §1

For data set [15], the system named is enterovirus D68. In words: Antiviral activity against Enterovirus D68 US/MO/14-18947 infected in human SH-SY5Y cells assessed as inhibition of virus-induced cytopathic effect incubated for 5 mins under shaking condition and measured after 3 days by neutral red dye-based photometric method. The data set is classed as functional, organism-based. Conditions: Enterovirus D, US/MO/14-18947, SH-SY5Y. In a few lines:
as §5

Data set [16] is described as follows: Inhibition of sodium channel in rat dorsal root ganglia neurons assessed as reduction in veratridine-induced intracellular calcium influx at 2 to 50 uM after overnight incubation by Fura-2AM dye based fluorescence microscopy. The data set is classed as cell-based.
Data set [17] deals with enterovirus D68. In words: Antiviral activity against Enterovirus D68 US/MO/14-18949 infected in human RD cells assessed as inhibition of virus-induced cytopathic effect incubated for 5 mins under shaking condition and measured after 3 days by neutral red dye-based photometric method. Conditions: Enterovirus D, US/MO/14-18949, RD. The data set is classed as functional, organism-based. In a few lines:
as §1

Data set [18] deals with Influenza A virus. Briefly: Antiviral activity against Influenza A virus (A/California/07/2009(H1N1)) at 10 uM after 2 days by plaque assay. The data set is classed as functional, organism-based.
In data set [19] the test system is Influenza B virus. In words: Antiviral activity against Influenza B virus (B/Brisbane/60/2008) at 10 uM after 2 days by plaque assay. The data set is classed as functional, organism-based.
Data set [20] concerns A549. Briefly: Cytotoxicity against human A549 cells after 3 days by neutral red dye-based photometric method. The data set is classed as cell-based. Conditions: a549, 72 h. In a few lines:
as §4

The test system of data set [21] is RD. In words: Inhibition of 2C protein in Enterovirus D68 US/KY/14-18953 infected in human RD cells assessed as reduction of VP1 expression at 1 uM measured at 9 hrs post infection by Western blot analysis. The data set is classed as cell-based. The method in brief:
(§7)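 Equal protein separated and blotted to PVDF. Probed with rabbit anti-VP1 and mouse anti-GAPDH (1:3,000), HRP secondary, chemiluminescent detection. Mean of two independent experiments ± SD.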

Data set [22] relates to RD. Briefly: Inhibition of 2C protein in Enterovirus D68 US/KY/14-18953 infected in human RD cells assessed as reduction of VP1 expression at 3 uM measured at 9 hrs post infection by DAPI-staining based microscopy. The data set is classed as cell-based. The method in brief:
as §6

In data set [23] the test system is RD. In words: Inhibition of 2C protein in Enterovirus D68 US/KY/14-18953 infected in human RD cells assessed as reduction of VP1 expression at 3 uM measured at 9 hrs post infection by Western blot analysis. The data set is classed as cell-based. In a few lines:
as §7

Data set [24] relates to RD. Briefly: Inhibition of 2C protein in Enterovirus D68 US/KY/14-18953 infected in human RD cells assessed as reduction of viral RNA level at 3 uM measured at 9 hrs post infection by RT-qPCR method relative to control. The data set is classed as cell-based. The method in brief:
as §3

Data set [25] can be described thus: Inhibition of sodium channel in rat dorsal root ganglia neurons assessed as reduction in veratridine-induced intracellular calcium influx at 20 to 50 uM after overnight incubation by Fura-2AM dye based fluorescence microscopy. The data set is classed as cell-based.

SMILES strings stand for the structures. pEC50: −log10 of the molar value. Activity calls are given as the source filed them. The calls are words filed in the database; no cut-off is given here.

With `N=C(N)N` [GUANIDINE], the selectivity ratio in [1] is more than 1.4. In data set [2], the negative-log EC50 (pEC50) is 3.66. In data set [3], this compound showed a half-maximal cytotoxic concentration (CC50) at 72 h of more than 300 µM.

Regarding `CN(C)CCNC(=O)c1cc(-c2ccccc2)nc2ccccc12`, the negative-log EC50 (pEC50) in [4] is 6.40; in [7] it was 6.52; in data set [9] it was 6.52; in data set [10] it was 6.22; in data set [11], 6.40; in data set [2] it was 6.40. Further, the negative-log EC50 (pEC50) in [14] is 6.70; in data set [15] it was 6.70; in data set [17] it was 6.22. The inhibition in data set [5] is more than 99%. Moreover, the CC50 in data set [6] was 68.7 µM; in [8] it was 88.4 µM; in data set [13], more than 300 µM; in [20], 121 µM. Also, the inhibition entry in [12] and in data set [21] was “Active” each time. For the same compound, in data set [16], the “inhibition (INH)” value is reported as “Not Active”. The result in data set [18] and in data set [19] was inactive.

Take `CCCCOc1cc(C(=O)NCCN(CC)CC)c2ccccc2n1` [DIBUCAINE]: the negative-log EC50 (pEC50) in [4] was 5.43; in data set [7], 5.46; in data set [9] it was 5.72; in data set [10] it was 5.70; in [11], 5.77; in data set [2], 5.28. Also, the pEC50 in [15] was 5.72; in data set [17] it was 5.54. For the same compound, the CC50 in [6] is 36 µM; in [8] it was more than 30 µM; in data set [13], more than 30 µM; in data set [20], 37.5 µM. Moreover, the inhibition entry in [22] and in data set [23] was “Active” in each case. In addition, the inhibition in data set [24] came out at 80%. Moreover, in data set [25], the “inhibition (INH)” value is “Active”. For the same compound, the outcome in [18] and in data set [19] was inactive. Moreover, the inhibition result in data set [21] was “inactive”.

As for `CN(C)CCNC(=O)c1cc(-c2cccs2)nc2ccccc12`, the pEC50 in data set [4] was 7.70; in data set [7], 7.22; in data set [9] it was 7.00; in [10] it was 7.30; in data set [11], 7.00; in data set [2], 7.40. Moreover, the pEC50 in data set [14] was 7.22; in data set [15], 8.00; in [17], 7.30. Besides, in data set [5], the inhibition was more than 99%. The cytotoxic concentration (CC50) in data set [6] worked out at 51.2 µM; in [8], 73.8 µM; in data set [13] it was 136 µM; in data set [20] it was 98.8 µM. Also, the inhibition entry in data set [12] and in data set [21] was “Active” in each case. The outcome in data set [18] and in data set [19] was inactive.
